Reference: ChEMBL document CHEMBL4038327, “Inhibitory Kappa B Kinase α (IKKα) Inhibitors That Recapitulate Their Selectivity in Cells against Isoform-Related Biomarkers” (J Med Chem, 2017)
pKi: −log10 of the molar value.

Columns and labels:
[1] = target: T1, Inhibitor of nuclear factor kappa-B kinase subunit alpha (Homo sapiens, UniProt O15111); experiment: Inhibition of recombinant human N-terminal GST-tagged IKKalpha (1 to 745 residues) expressed in baculovirus expression system using biotinylated IkBalpha as substrate after 60 mins by DELFIA
T1 sequence (O15111 whole entry): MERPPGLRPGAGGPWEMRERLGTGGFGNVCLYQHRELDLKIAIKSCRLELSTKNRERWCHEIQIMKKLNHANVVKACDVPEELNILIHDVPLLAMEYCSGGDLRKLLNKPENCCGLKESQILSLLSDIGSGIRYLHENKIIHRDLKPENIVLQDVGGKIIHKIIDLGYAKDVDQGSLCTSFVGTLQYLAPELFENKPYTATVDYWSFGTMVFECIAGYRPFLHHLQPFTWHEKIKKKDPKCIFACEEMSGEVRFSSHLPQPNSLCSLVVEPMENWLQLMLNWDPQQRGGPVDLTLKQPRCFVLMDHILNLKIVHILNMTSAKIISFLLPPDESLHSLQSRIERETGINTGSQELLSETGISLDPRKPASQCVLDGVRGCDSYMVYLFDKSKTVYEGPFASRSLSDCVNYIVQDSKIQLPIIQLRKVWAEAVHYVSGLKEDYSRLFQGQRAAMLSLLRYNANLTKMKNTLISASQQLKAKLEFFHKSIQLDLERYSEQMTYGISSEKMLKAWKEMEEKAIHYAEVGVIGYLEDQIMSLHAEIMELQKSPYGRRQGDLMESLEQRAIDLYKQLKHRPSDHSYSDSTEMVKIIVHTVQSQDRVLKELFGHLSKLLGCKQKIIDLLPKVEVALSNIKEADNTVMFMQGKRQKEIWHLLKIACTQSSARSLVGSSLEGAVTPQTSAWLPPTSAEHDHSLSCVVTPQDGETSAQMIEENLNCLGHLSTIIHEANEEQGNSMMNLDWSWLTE

[2] = target: T2, Inhibitor of nuclear factor kappa-B kinase subunit beta (Homo sapiens, UniProt O14920); experiment: Inhibition of recombinant full length human IKKbeta expressed in baculovirus infected sf9 insect cells using biotinylated IkBalpha as substrate after 60 mins by DELFIA
T2 sequence (O14920 whole entry): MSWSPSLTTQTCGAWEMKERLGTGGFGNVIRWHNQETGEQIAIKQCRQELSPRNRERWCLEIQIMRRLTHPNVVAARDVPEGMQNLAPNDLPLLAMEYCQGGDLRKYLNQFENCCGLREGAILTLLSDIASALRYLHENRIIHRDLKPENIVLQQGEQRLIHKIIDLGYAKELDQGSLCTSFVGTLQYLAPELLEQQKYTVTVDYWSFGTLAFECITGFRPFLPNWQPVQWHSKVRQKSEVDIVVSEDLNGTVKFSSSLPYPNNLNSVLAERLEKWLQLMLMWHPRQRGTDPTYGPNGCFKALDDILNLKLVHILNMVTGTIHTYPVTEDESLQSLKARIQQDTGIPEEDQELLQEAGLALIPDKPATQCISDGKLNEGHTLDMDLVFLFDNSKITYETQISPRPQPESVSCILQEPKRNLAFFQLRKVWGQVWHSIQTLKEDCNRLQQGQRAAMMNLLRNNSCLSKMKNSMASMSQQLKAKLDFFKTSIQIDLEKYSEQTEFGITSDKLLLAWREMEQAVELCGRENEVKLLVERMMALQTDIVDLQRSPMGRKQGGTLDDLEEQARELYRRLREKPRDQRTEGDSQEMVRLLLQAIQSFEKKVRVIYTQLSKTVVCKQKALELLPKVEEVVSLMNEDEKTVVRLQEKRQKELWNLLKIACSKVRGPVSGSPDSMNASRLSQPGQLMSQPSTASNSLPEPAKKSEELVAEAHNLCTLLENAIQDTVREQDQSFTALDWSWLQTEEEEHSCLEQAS
In short: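 Recombinant IKKβ (37 nM) was incubated with biotinylated IκB-α (Ser32) peptide (0.375 μM) and 40 μM ATP in Tris-HCl pH 7.5 with MgCl2, EDTA, DTT and BSA for 60 min at 30 °C. The reaction was quenched with EDTA and captured on streptavidin. Detection used anti-phospho-IκBα (Ser32/36) mAb plus Eu-anti-mouse IgG, read by time-resolved fluorescence (340/615 nm). Apparent Ki was obtained via Cheng–Prusoff, n=3.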

SMILES	pKi [1]	pKi [2]
N#Cc1c[nH]c2nc(N)nc(-c3cccc(F)c3)c12	5.11	< 4.52
N#Cc1c[nH]c2nc(N)nc(N3CC[C@@H](O)C3)c12	< 4.52	< 4.52
N#Cc1c[nH]c2nc(N)nc(N[C@@H]3C[C@H](O)[C@@H](O)[C@H]3O)c12	6.10	5.44
N#Cc1c[nH]c2nc(N)nc(Cl)c12	5.40	< 4.52
N#Cc1c[nH]c2nc(N)nc(N3CC[C@H](O)C3)c12	5.22	< 4.52
Nc1nc(NC2CCCCC2)c2cc[nH]c2n1	< 4.52	< 4.52
N#Cc1c[nH]c2nc(N)nc(N3CCCCC3)c12	5.28	< 4.52
N#Cc1c[nH]c2nc(N)nc(N3CCN(c4ccccc4)CC3)c12	< 4.52	< 4.52
Nc1nc(Cl)c2cc[nH]c2n1	< 4.52	< 4.52
N#Cc1c[nH]c2nc(N)nc(N)c12	< 4.52	< 4.52
Cc1ccc(NS(=O)(=O)c2ccc(-c3nc(N)nc4[nH]cc(C#N)c34)cc2)cc1	4.80	5.85
N#Cc1c[nH]c2nc(N)nc(N3CCN(CCCO)CC3)c12	4.92	< 4.52
Nc1nc(N[C@H]2CC[C@H](O)CC2)c2cc[nH]c2n1	< 4.52	< 4.52
N#Cc1c[nH]c2nc(N)nc(N3CCN(CCO)CC3)c12	< 4.52	< 4.52
N#Cc1c[nH]c2nc(N)nc(NCC3CC3)c12	4.80	< 4.52
N#Cc1c[nH]c2nc(N)nc(-c3ccccc3)c12	5.77	< 4.52
N#Cc1c[nH]c2nc(N)nc(N(CCO)C3CCCCC3)c12	< 4.52	< 4.52
Nc1nc(NC2CCCCC2)c2c(C(F)(F)F)c[nH]c2n1	< 4.52	< 4.52
N#Cc1c[nH]c2nc(N)nc(-c3cccc(O)c3)c12	5.62	5.42
CS(=O)(=O)c1ccc(-c2nc(N)nc3[nH]cc(C#N)c23)cc1	5.62	6.52
N#Cc1c[nH]c2nc(N)nc(N3CCC[C@H]3CO)c12	5.51	< 4.52
N#Cc1c[nH]c2nc(N)nc(NC3CCCCC3)c12	5.74	< 4.52
N#Cc1c[nH]c2nc(N)nc(Nc3ccccc3)c12	4.89	< 4.52
N#Cc1c[nH]c2nc(N)nc(-c3cccc(S(N)(=O)=O)c3)c12	5.28	5.23
NC(=O)c1c[nH]c2nc(N)nc(N[C@H]3CC[C@H](O)CC3)c12	< 4.52	< 4.52
N#Cc1c[nH]c2nc(N)nc(-c3cccc(C(N)=O)c3)c12	< 4.52	< 4.52
N#Cc1c[nH]c2nc(N)nc(-c3cccc(CO)c3)c12	5.01	5.40

SMILES	pKi [1]	pKi [2]
N#Cc1c[nH]c2nc(N)nc(-c3ccccc3F)c12	5.70	< 4.52
N#Cc1c[nH]c2nc(N)nc(-c3ccc(O)cc3)c12	5.80	4.70
N#Cc1c[nH]c2nc(N)nc(-c3ccccc3C(N)=O)c12	< 4.52	< 4.52
CN1CCN(c2nc(N)nc3[nH]cc(C#N)c23)CC1	< 4.52	< 4.52
N#Cc1c[nH]c2nc(N)nc(NCCN3CCOCC3)c12	< 4.52	< 4.52
CNS(=O)(=O)c1ccc(-c2nc(N)nc3[nH]cc(C#N)c23)cc1	5.77	6.40
N#Cc1c[nH]c2nc(N)nc(-c3ccc(C(N)=O)cc3)c12	4.80	< 4.52
N#Cc1c[nH]c2nc(N)nc(-c3ccc(F)cc3)c12	5.00	< 4.52
N#Cc1c[nH]c2nc(N)nc(N3CCC(S(N)(=O)=O)CC3)c12	5.28	5.23
Nc1nc(-c2ccc(S(N)(=O)=O)cc2)c2cc[nH]c2n1	5.54	6.21
CS(=O)(=O)Nc1ccc(-c2nc(N)nc3[nH]cc(C#N)c23)cc1	5.85	7.00
N#Cc1c[nH]c2nc(N)nc(-c3ccccc3S(N)(=O)=O)c12	< 4.52	< 4.52
N#Cc1c[nH]c2nc(N)nc(Nc3ccc(S(N)(=O)=O)cc3)c12	5.00	< 4.52
N#Cc1c[nH]c2nc(N)nc(N[C@H]3CC[C@H](O)CC3)c12	5.70	< 4.52
NS(=O)(=O)c1ccc(-c2ncnc3[nH]ccc23)cc1	5.82	5.60
N#Cc1c[nH]c2nc(N)nc(NCc3ccccc3)c12	5.28	< 4.52
N#Cc1c[nH]c2nc(N)nc(-c3ccccc3CO)c12	< 4.52	< 4.52
N#Cc1c[nH]c2nc(N)nc(-c3ccccc3O)c12	4.82	< 4.52
N#Cc1c[nH]c2ncnc(-c3ccc(S(N)(=O)=O)cc3)c12	5.68	< 4.52
N#Cc1c[nH]c2nc(N)nc(NCCO)c12	5.80	< 4.52
N#Cc1c[nH]c2nc(N)nc(Nc3ccc(C(=O)O)cc3)c12	< 4.52	< 4.52
N#Cc1c[nH]c2nc(N)nc(N3CCOCC3)c12	< 4.52	4.70
Nc1nc(N2CCCCC2)c2cc[nH]c2n1	< 4.52	< 4.52
CN(c1nc(N)nc2[nH]cc(C#N)c12)C1CCCCC1	< 4.52	< 4.52
N#Cc1c[nH]c2nc(N)nc(N3CCC[C@@H]3CO)c12	5.60	< 4.52
CNc1nc(N)nc2[nH]cc(C#N)c12	4.89	< 4.52
